Experimental data from ChEMBL document CHEMBL1128440 (J Med Chem, 1995).

Legend:
[1] = biological target: T1, Progesterone receptor (Homo sapiens) (UniProt P06401); assay: Binding selectivity index as the ratio of RBA value to that of NSB value.
T1 sequence (whole entry): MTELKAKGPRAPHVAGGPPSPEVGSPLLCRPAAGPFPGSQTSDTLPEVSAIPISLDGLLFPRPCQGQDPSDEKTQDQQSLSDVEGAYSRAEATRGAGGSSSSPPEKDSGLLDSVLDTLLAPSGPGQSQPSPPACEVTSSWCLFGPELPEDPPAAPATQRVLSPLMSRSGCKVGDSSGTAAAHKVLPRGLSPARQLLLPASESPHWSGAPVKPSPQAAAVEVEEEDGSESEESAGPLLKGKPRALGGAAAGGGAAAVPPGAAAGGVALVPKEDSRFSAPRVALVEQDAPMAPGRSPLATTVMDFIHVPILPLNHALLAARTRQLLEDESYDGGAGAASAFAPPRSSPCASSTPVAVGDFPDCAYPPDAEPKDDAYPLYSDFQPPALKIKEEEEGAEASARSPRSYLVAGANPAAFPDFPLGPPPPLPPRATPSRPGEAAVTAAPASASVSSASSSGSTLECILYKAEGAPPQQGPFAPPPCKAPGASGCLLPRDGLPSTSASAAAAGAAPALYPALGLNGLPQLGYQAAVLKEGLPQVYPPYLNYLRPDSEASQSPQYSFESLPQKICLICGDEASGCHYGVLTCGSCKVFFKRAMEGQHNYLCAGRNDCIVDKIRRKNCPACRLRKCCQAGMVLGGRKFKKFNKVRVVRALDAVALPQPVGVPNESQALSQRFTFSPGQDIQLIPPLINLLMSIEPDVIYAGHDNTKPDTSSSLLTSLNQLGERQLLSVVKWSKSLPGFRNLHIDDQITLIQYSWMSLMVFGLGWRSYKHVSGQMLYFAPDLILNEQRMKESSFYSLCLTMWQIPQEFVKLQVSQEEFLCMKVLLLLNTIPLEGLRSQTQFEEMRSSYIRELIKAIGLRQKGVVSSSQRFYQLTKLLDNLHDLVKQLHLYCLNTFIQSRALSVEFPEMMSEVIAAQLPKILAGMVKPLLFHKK
Outline: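 BSI calculated as the ratio of RBA to NSB.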

[2] = biological target: T1, Progesterone receptor (Homo sapiens); assay: Nonspecific binding affinity against progesterone receptor was estimated relative to compound R5020
[3] = biological target: T1, Progesterone receptor (Homo sapiens); assay: Relative binding affinity against progesterone receptor at 0 degree Celsius determined in a competitive radiometric binding assay (R5020=100%).
Outline: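 Competitive radiometric binding at 0 °C against tritium-labeled R5020 as the standard (RBA = 100). Values are the average of two experiments.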

`CCC(=O)[C@@]1(C)CC[C@H]2[C@@H]3CCC4=CC(=O)CCC4=C3CC[C@@]21C` was tested, and the BSI [1] was 100, the NSB [2] was 1 and the RBA [3] was 100.
